Data published in ChEMBL document CHEMBL1811780, “Could LogP be a principal determinant of biological activity in 18-crown-6 ethers? Synthesis of biologically active adamantane-substituted diaza-crowns” (Eur J Med Chem, 2011).
Activity calls are given as the source filed them. The calls are words filed in the database; no cut-off is given here.

Experiments:
MCF7 = assay: Antiproliferative activity against human MCF7 cells after 72 hrs by MTT assay; assay type: functional; details: MCF7, 72 h
Summary of the method: (§1)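 Adherent monolayers grown in DMEM with 10% FBS, 2 mM L-glutamine, penicillin and streptomycin at 37 °C, 5% CO2. Cells seeded on day 0, then given five 10-fold dilutions (10^-8 to 10^-4 mol/L), DMSO at most 0.25%, for 72 h. MTT read at 570 nm. GI50 from linear regression of percentage growth around 50%. Quadruplicate points; mean of three experiments.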

HeLa = assay: Antiproliferative activity against human HeLa cells after 72 hrs by MTT assay; assay type: functional; summary of the method: as §1
MIA PaCa-2 = assay: Antiproliferative activity against human MIAPaCa2 cells after 72 hrs by MTT assay; assay type: functional; details: MIA PaCa-2, 72 h; summary of the method: as §1
NCI-H460 = assay: Antiproliferative activity against human H460 cells after 72 hrs by MTT assay; assay type: functional; details: NCI-H460, 72 h; summary of the method: as §1
Bacillus subtilis = assay: Antibacterial activity against Bacillus subtilis after 70 mins; assay type: functional, organism-based
SW-620 [1] = assay: Antiproliferative activity against human SW620 cells after 72 hrs by MTT assay; assay type: functional; details: SW-620, 72 h; summary of the method: as §1
Escherichia coli [2] = assay: Antibacterial activity against Escherichia coli assessed as growth inhibition at 10^-4 M after 105 mins; assay type: functional; details: 1.75 h, read-out: GI
Summary of the method: (§2)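 E. coli grown in LB at 37 °C with shaking to OD600 ≈0.1. Culture split into untreated control and four treated aliquots at 10^-4, 10^-5, 10^-6 and 10^-7 M. Grown 105 min (about three mass doublings) at 37 °C. Dilutions in phosphate buffer plated on LB, incubated overnight at 37 °C, CFU counted. % growth inhibition and GI50 derived as for tumour cells. Quadruplicate, at least two experiments.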

MOLT-4 = assay: Antiproliferative activity against human MOLT4 cells after 72 hrs by MTT assay; assay type: functional; details: MOLT-4, 72 h
Summary of the method: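 MOLT-4 grown in suspension in RPMI with 10% FBS, 2 mM L-glutamine, penicillin and streptomycin at 37 °C, 5% CO2. Treated with five 10-fold dilutions (10^-8 to 10^-4 mol/L), DMSO at most 0.25%, for 72 h. MTT read at 570 nm. GI50 by linear regression of percentage growth around 50%. Quadruplicate points; mean of three experiments.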

HCT-116 = assay: Antiproliferative activity against human HCT116 cells after 72 hrs by MTT assay; assay type: functional; details: HCT-116, 72 h; summary of the method: as §1
SW-620 [3] = assay: Induction of apoptosis in human SW620 cells assessed as necrotic cells at 5 uM after 48 hrs using annexin-V/conjugated 7-AAD double staining by flow cytometry (reference value: 0.14%); assay type: functional
SW-620 [4] = assay: Induction of apoptosis in human SW620 cells assessed as late apoptotic cells at 10 uM after 48 hrs using annexin-V/conjugated 7-AAD double staining by flow cytometry (reference value: 1.33%); assay type: functional
SW-620 [5] = assay: Induction of apoptosis in human SW620 cells assessed as viable cells at 10 uM after 48 hrs using annexin-V/conjugated 7-AAD double staining by flow cytometry (reference value: 95.95%); assay type: functional; details: SW-620, 48 h, read-out: Activity
SW-620 [6] = assay: Cell cycle arrest in human SW620 cells assessed as S phase reduction at 10 uM after 24 to 48 hrs using propidium iodide staining by flow cytometry; assay type: functional, cell-based
Summary of the method: (§3)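 2×10^5 SW 620 cells per well were treated 24 h after seeding, for 24 or 48 h. Attached and floating cells were pooled, fixed in 70% ethanol, then stained with 1 µg/ml PI plus RNase A. 20000 events were acquired by flow cytometry. Phase percentages came from DNA histograms; subG1 is given as a percentage of all counts.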

SW-620 [7] = assay: Induction of apoptosis in human SW620 cells assessed as necrotic cells at 10 uM after 48 hrs using annexin-V/conjugated 7-AAD double staining by flow cytometry (reference value: 0.14%); assay type: functional
SW-620 [8] = assay: Induction of apoptosis in human SW620 cells assessed as viable cells at 5 uM after 48 hrs using annexin-V/conjugated 7-AAD double staining by flow cytometry (reference value: 95.95%); assay type: functional; details: SW-620, 48 h, read-out: Activity
SW-620 [9] = assay: Induction of apoptosis in human SW620 cells assessed as late apoptotic cells at 5 uM after 48 hrs using annexin-V/conjugated 7-AAD double staining by flow cytometry (reference value: 1.33%); assay type: functional
SW-620 [10] = assay: Induction of apoptosis in human SW620 cells assessed as early apoptotic cells at 5 uM after 48 hrs using annexin-V/conjugated 7-AAD double staining by flow cytometry (reference value: 2.58%); assay type: functional
SW-620 [11] = assay: Cell cycle arrest in human SW620 cells assessed as G1 phase delay at 10 uM after 24 to 48 hrs using propidium iodide staining by flow cytometry; assay type: functional, cell-based; summary of the method: as §3
SW-620 [12] = assay: Cell cycle arrest in human SW620 cells assessed as G1 phase delay at 5 uM after 24 to 48 hrs using propidium iodide staining by flow cytometry; assay type: functional, cell-based; summary of the method: as §3
SW-620 [13] = assay: Cell cycle arrest in human SW620 cells assessed as S phase reduction at 5 uM after 24 to 48 hrs using propidium iodide staining by flow cytometry; assay type: functional, cell-based; summary of the method: as §3
SW-620 [14] = assay: Cell cycle arrest in human SW620 cells assessed as accumulation in subG1 phase at 10 uM after 24 to 48 hrs using propidium iodide staining by flow cytometry; assay type: functional, cell-based; summary of the method: as §3
SW-620 [15] = assay: Induction of apoptosis in human SW620 cells assessed as early apoptotic cells at 10 uM after 48 hrs using annexin-V/conjugated 7-AAD double staining by flow cytometry (reference value: 2.58%); assay type: functional
Escherichia coli [16] = assay: Antibacterial activity against Escherichia coli after 105 mins; assay type: functional; details: 1.75 h; summary of the method: as §2

Compound | GI50 (MCF7) | GI50 (HeLa) | GI50 (MIA PaCa-2) | GI50 (NCI-H460) | IC50 (Bacillus subtilis) | GI50 (SW-620 [1]) | inhibition of growth at 100 µM (Escherichia coli [2]) | further results
C1COCCOCC23CC4CC(C2)CC(COCCOCCO1)(C4)O3 | > 100 µM | > 100 µM | > 100 µM | > 100 µM | 1580 µM | > 100 µM | – | –
C1COCCOCCOCCOCCOCCN1 | > 100 µM | – | – | > 100 µM | 1580 µM | > 100 µM | – | –
CC(C)(C)c1cc2c(c(C(C)(C)C)c1)OCCOCCOc1c(cc(C(C)(C)C)cc1C(C)(C)C)OCCOCCO2 | – | – | – | – | 1580 µM | – | < 15% | –
c1ccc(CN2CCOCCOCCN(Cc3ccccc3)CCOCCOCC2)cc1 | – | – | – | – | 380 µM | – | < 15% | –
C1COCCOCCNCCOCCOCCN1 | > 100 µM | > 100 µM | > 100 µM | > 100 µM | 1580 µM | > 100 µM | – | GI50 (MOLT-4): > 100 µM; GI50 (HCT-116): > 100 µM
C1COCCN(CCC23CC4CC(CC(C4)C2)C3)CCOCCOCCN(CCC23CC4CC(CC(C4)C2)C3)CCO1 | 4 µM | 2.3 µM | 1.7 µM | 4 µM | 251 µM | 2.6 µM | < 15% | Activity (SW-620 [3]): 0.17%; Activity (SW-620 [4]): 9.46%; viability at 10 µM (SW-620 [5]): 76%; Activity (SW-620 [6]): Active; Activity (SW-620 [7]): 0.87%; viability at 5 µM (SW-620 [8]): 90%; Activity (SW-620 [9]): 2.34%; Activity (SW-620 [10]): 7.46%; Activity (SW-620 [11]): Active; Activity (SW-620 [12]): Active; Activity (SW-620 [13]): Active; Activity (SW-620 [14]): Active; Activity (SW-620 [15]): 13.72%
O=C(CC12CC3CC(CC(C3)C1)C2)N1CCOCCOCCOCCOCCOCC1 | > 100 µM | > 100 µM | > 100 µM | > 100 µM | – | > 100 µM | < 15% | –
O=C(CC12CC3CC(CC(C3)C1)C2)N1CCOCCOCCN(C(=O)CC23CC4CC(CC(C4)C2)C3)CCOCCOCC1 | 5 µM | – | – | 14 µM | 45.7 µM | 12 µM | < 15% | GI50 (MOLT-4): 6 µM; GI50 (HCT-116): 6 µM
c1ccc(CN2CCOCCOCCOCCOCCOCC2)cc1 | > 100 µM | – | – | > 100 µM | 1580 µM | > 100 µM | – | –
C1COCCOCCN(CCC23CC4CC(CC(C4)C2)C3)CCOCCOCCO1 | 8 µM | 16 µM | 12 µM | 15 µM | 25.1 µM | 9 µM | – | –
O=C(CCC12CC3CC(CC(C3)C1)C2)N1CCOCCOCCOCCOCCOCC1 | 17 µM | 28 µM | 30 µM | 72 µM | 1580 µM | 13 µM | < 15% | –
C(CN1CCOCCOCCOCCOCCOCC1)CC12CC3CC(CC(C3)C1)C2 | 6 µM | 14 µM | 11 µM | 15 µM | – | 9 µM | – | –
COC(=O)[C@@H](NC(=O)CN1CCOCCOCCN(CC(=O)N[C@@H](C(=O)OC)c2ccccc2)CCOCCOCC1)c1ccccc1 | – | – | – | – | 380 µM | – | < 15% | –
CC(C)(C)C1CCC2OCCOCCOC3CC(C(C)(C)C)CCC3OCCOCCOC2C1 (stereo not given) | – | – | – | – | 1.32 µM | – | < 15% | –
C(CN1CCOCCOCCN(CCCC23CC4CC(CC(C4)C2)C3)CCOCCOCC1)CC12CC3CC(CC(C3)C1)C2 | 2 µM | – | – | 1 µM | 17 µM | 1 µM | 26% | GI50 (Escherichia coli [16]): 1000 µM; Activity (SW-620 [6]): Active; GI50 (MOLT-4): 1 µM; GI50 (HCT-116): 0.4 µM; Activity (SW-620 [11]): Active; Activity (SW-620 [12]): Active; Activity (SW-620 [13]): Active; Activity (SW-620 [14]): Active
c1ccc2c(c1)OCCOCCOc1ccccc1OCCOCCO2 | – | – | – | – | 380 µM | – | < 15% | –
O=C(NCC(=O)N1CCOCCOCCN(C(=O)CNC(=O)OCc2ccccc2)CCOCCOCC1)OCc1ccccc1 | – | – | – | – | 1580 µM | – | – | –
O=C(CCC12CC3CC(CC(C3)C1)C2)N1CCOCCOCCN(C(=O)CCC23CC4CC(CC(C4)C2)C3)CCOCCOCC1 | 2 µM | – | – | 11 µM | 129 µM | 19 µM | < 15% | GI50 (MOLT-4): 3 µM; GI50 (HCT-116): 6 µM
C1CCC2OCCOCCOC3CCCCC3OCCOCCOC2C1 (stereo not given) [ICOSAHYDRODIBENZO[B,K][1,4,7,10,13,16]HEXAOXACYCLOOCTADECINE] | – | – | – | – | 166 µM | – | < 15% | –
C1COCCN(CC23CC4CC(CC(C4)C2)C3)CCOCCOCCN(CC23CC4CC(CC(C4)C2)C3)CCO1 | 21 µM | – | – | 18 µM | 25.1 µM | 19 µM | < 15% | –
CC(C)(C)c1ccc2c(c1)OCCOCCOc1cc(C(C)(C)C)ccc1OCCOCCO2 | – | – | – | – | 2 µM | – | < 15% | –
O=C(N1CCOCCOCCN(C(=O)C23CC4CC(CC(C4)C2)C3)CCOCCOCC1)C12CC3CC(CC(C3)C1)C2 | 9 µM | – | – | 12 µM | 75.9 µM | 21 µM | < 15% | –
C1COCC23CC4CC(C2)CC(COCCOCC25CC6CC(CC(CO1)(C6)O2)C5)(C4)O3 | 13 µM | 17 µM | 2 µM | 4 µM | 1580 µM | 3 µM | < 15% | –
